Test results from ChEMBL document CHEMBL1125164, “Spiro hydantoin aldose reductase inhibitors derived from 8-aza-4-chromanones” (J Med Chem, 1990).

How the values were obtained:
[1] = target: Aldo-keto reductase family 1 member B1 (Homo sapiens, UniProt P15121); test: In vitro inhibitory activity against Aldose reductase isolated from human placenta
In short: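 Human placental aldose reductase, partially purified (homogenized in 0.1 M K phosphate pH 7.0 with 5 mM 2-mercaptoethanol). Assay: 50 mM K phosphate pH 7.1, 0.4 M ammonium sulfate, 0.067 mM NADPH, 1.0 mM dl-glyceraldehyde, 25 °C. NADPH oxidation followed at 340 nm over 10 min.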

[2] = system: Rattus norvegicus; test: Tested in vivo for ability to inhibit sorbitol formation in the lens of a streptozotocinized rat model after oral administration at the dose of 1.0 mg/Kg; assay type: functional; settings: Lens of camera-type eye
In short: (§1)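 Rats made diabetic with streptozotocin 85 mg/kg iv at 0 h. Compound given by oral gavage at 4, 7 and 24 h. Lens sorbitol measured at 27 h. Reported as mean ± SEM percent inhibition of sorbitol accumulation versus untreated diabetic controls. Student's t test on absolute sorbitol levels.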

[3] = system: Rattus norvegicus; test: Tested in vivo for ability to inhibit sorbitol formation in the nerve of a streptozotocinized rat model after oral administration at the dose of 1.0 mg/Kg; assay type: functional
In short: (§2)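 Rats made diabetic with streptozotocin 85 mg/kg iv at 0 h. Compound given by oral gavage at 4, 7 and 24 h. Sciatic nerve sorbitol measured at 27 h. Reported as mean ± SEM percent inhibition of sorbitol accumulation versus untreated diabetic controls. Student's t test on absolute sorbitol levels.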

[4] = system: Rattus norvegicus; test: Tested in vivo for ability to inhibit sorbitol formation in the lens of a streptozotocinizad rat model after oral administration at the dose of 1.0 mg/Kg; assay type: functional; settings: Lens of camera-type eye; in short: as §1
[5] = system: Rattus norvegicus; test: Tested in vivo for ability to inhibit sorbitol formation in the nerve of a streptozotocinizad rat model after oral administration at the dose of 1.0 mg/Kg; assay type: functional; in short: as §2
[6] = system: Rattus norvegicus; test: Tested in vivo for ability to inhibit sorbitol formation in the lens of a streptozotocinized rat model after oral administration at the dose of 1.0 mg/kg; assay type: functional; settings: Lens of camera-type eye; in short: as §1
[7] = system: Rattus norvegicus; test: Tested in vivo for ability to inhibit sorbitol formation in the nerve of a streptozotocinized rat model after oral administration at the dose of 0.5 mg/Kg; assay type: functional; in short: as §2
[8] = system: Rattus norvegicus; test: Tested in vivo for ability to inhibit sorbitol formation in the lens of a streptozotocinized rat model after oral administration at the dose of 0.5 mg/Kg; assay type: functional; settings: Lens of camera-type eye; in short: as §1
[9] = system: Rattus norvegicus; test: Tested in vivo for ability to inhibit sorbitol formation in the nerve of a streptozotocinized rat model after oral administration at the dose of 0.1 mg/Kg; assay type: functional; in short: as §2
[10] = system: Rattus norvegicus; test: Tested in vivo for ability to inhibit sorbitol formation in the lens of a streptozotocinized rat model after oral administration at the dose of 0.1 mg/Kg; assay type: functional; settings: Lens of camera-type eye; in short: as §1
[11] = system: Rattus norvegicus; test: Tested in vivo for ability to inhibit sorbitol formation in the lens of a streptozotocinized rat model after oral administration at the dose of 5.0 mg/Kg; assay type: functional; settings: Lens of camera-type eye; in short: as §1
[12] = system: Rattus norvegicus; test: Tested in vivo for ability to inhibit sorbitol formation in the lens of a streptozotocinized rat model after oral administration at the dose of 0.25 mg/Kg; assay type: functional; settings: Lens of camera-type eye; in short: as §1
[13] = system: Rattus norvegicus; test: Tested in vivo for ability to inhibit sorbitol formation in the nerve of a streptozotocinized rat model after oral administration at the dose of 5.0 mg/Kg; assay type: functional; in short: as §2
[14] = system: Rattus norvegicus; test: Tested in vivo for ability to inhibit sorbitol formation in the nerve of a streptozotocinized rat model after oral administration at the dose of 0.25 mg/Kg; assay type: functional; in short: as §2
[15] = system: Rattus norvegicus; test: Tested in vivo for ability to inhibit sorbitol formation in the lens of a streptozotocinized rat model after oral administration at the dose of 0.15 mg/Kg; assay type: functional; settings: Lens of camera-type eye; in short: as §1
[16] = system: Rattus norvegicus; test: Tested in vivo for ability to inhibit sorbitol formation in the lens of a streptozotocinized rat model after oral administration at the dose of 0.75 mg/Kg; assay type: functional; settings: Lens of camera-type eye; in short: as §1
[17] = system: Rattus norvegicus; test: Tested in vivo for ability to inhibit sorbitol formation in the lens of a streptozotocinized rat model after oral administration at the dose of 1.5 mg/Kg; assay type: functional; settings: Lens of camera-type eye; in short: as §1
[18] = system: Rattus norvegicus; test: Tested in vivo for ability to inhibit sorbitol formation in the nerve of a streptozotocinized rat model after oral administration at the dose of 0.75 mg/kg; assay type: functional; in short: as §2
[19] = system: Rattus norvegicus; test: Tested in vivo for ability to inhibit sorbitol formation in the nerve of a streptozotocinized rat model after oral administration at the dose of 1.5 mg/Kg; assay type: functional; in short: as §2
[20] = system: Rattus norvegicus; test: Tested in vivo for ability to inhibit sorbitol formation in the nerve of a streptozotocinized rat model after oral administration at the dose of 0.15 mg/Kg; assay type: functional; in short: as §2

SMILES | IC50 [1] [nM] | inhibition in vivo at 1 mg/kg [2] [%] | inhibition in vivo at 1 mg/kg [3] [%] | also measured
C[C@H]1C[C@@]2(NC(=O)NC2=O)c2cc(Cl)cnc2O1 | 3090 | -10.6 | -9.5 | 
C[C@@H]1C[C@]2(NC(=O)NC2=O)c2cccnc2O1 (racemic) | 7220 | 33.9 | 18.2 | 
C[C@@H]1C[C@]2(NC(=O)NC2=O)c2cc(Cl)c[n+]([O-])c2O1 (racemic) | 130 |  |  | inhibition in vivo at 1 mg/kg [4]: 19.9%; inhibition in vivo at 1 mg/kg [5]: 37.6%
C[C@@H]1C[C@]2(NC(=O)NC2=O)c2cc(Br)cnc2O1 (racemic) | 500 | 67.4 | 72.7 | 
C[C@@H]1C[C@]2(NC(=O)NC2=O)c2cc(Cl)cnc2O1 (racemic; 16) | 7.5 |  | 87.5 | inhibition in vivo at 1 mg/kg [6]: 88.2%; inhibition in vivo at 0.5 mg/kg [7]: 55.8%; inhibition in vivo at 0.5 mg/kg [8]: 55.5%; inhibition in vivo at 0.1 mg/kg [9]: 8.7%; inhibition in vivo at 0.1 mg/kg [10]: 13.8%
O=C1NC(=O)[C@@]2(CCOc3ncc(Cl)cc32)N1 (racemic) | 6450 | 46.1 | 37 | 
C[C@@H]1C[C@]2(NC(=O)NC2=O)c2cc(F)cnc2O1 (racemic) | 1130 |  |  | 
C[C@@H]1C[C@]2(NC(=O)NC2=O)c2cc(Cl)cnc2O1 (racemic; 14) | 25 |  |  | inhibition in vivo at 5 mg/kg [11]: 89%; inhibition in vivo at 0.25 mg/kg [12]: 13%; inhibition in vivo at 5 mg/kg [13]: 98%; inhibition in vivo at 0.25 mg/kg [14]: 38%
C[C@@H]1C[C@]2(NC(=O)NC2=O)c2cc(Cl)c[n+]([O-])c2O1 | 950 |  |  | 
C[C@H]1C[C@]2(NC(=O)NC2=O)c2cc(Cl)cnc2O1 (racemic) | 890 |  |  | inhibition in vivo at 0.25 mg/kg [12]: 31.8%; inhibition in vivo at 0.25 mg/kg [14]: 12.8%
O=C1NC(=O)[C@@]2(CCOc3ccc(F)cc32)N1 [SORBINIL] |  |  |  | inhibition in vivo at 0.15 mg/kg [15]: 12.3%; inhibition in vivo at 0.75 mg/kg [16]: 44.2%; inhibition in vivo at 1.5 mg/kg [17]: 73.4%; inhibition in vivo at 0.75 mg/kg [18]: 72.7%; inhibition in vivo at 1.5 mg/kg [19]: 90.9%; inhibition in vivo at 0.15 mg/kg [20]: 29%
